One data set relates to A10. Briefly: Antiproliferative activity against rat A10. The class given is functional, cell-based.
In another data set the test system is VSMC. Briefly: Antiproliferative activity against serum-stimulated primary rat aortic VSMC at 30 uM after 30 mins by resazurin conversion assay. The class given is functional, tissue-based. The settings on record: Aorta. The essentials: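 Primary rat aortic VSMC were serum-starved 24 h, pretreated 30 min with 30 μM sample or 0.1% DMSO vehicle, and stimulated 48 h with 10% calf serum. Resazurin (10 μg/mL, 2 h) conversion was read as fluorescence at ex 535/em 580 nm and expressed as fold over unstimulated vehicle cells. Mean ± SD, n = 3, ANOVA/Tukey.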
Background: Resazurin is reduced to fluorescent resorufin, in cell work by metabolically active cells.

Data set [1] in a line: Cytotoxicity against primary rat aortic VSMC as cell viability at 30 uM by trypan blue exclusion assay (reference value: 98+/-2%). The class given is cell-based. The conditions noted are these: primary rat aortic vascular smooth muscle cells (VSMC), read-out: Activity.
A short description of data set [2]: Antiproliferative activity against serum-stimulated primary rat aortic VSMC after 30 mins by resazurin conversion assay. The class given is functional, tissue-based. The settings on record: Aorta. The essentials: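 Sprague–Dawley rat thoracic aorta VSMC were seeded at 1 × 10^4 cells/well, serum-starved 24 h, pretreated 30 min with sample or vehicle (final DMSO 0.1%), then stimulated 48 h with 10% calf serum. They were then washed and given 10 μg/mL resazurin for 2 h, with fluorescence read at ex 535/em 580 nm. Signals were normalized to unstimulated vehicle cells. IC50 was obtained by nonlinear regression; mean ± SD from ≥3 independent experiments.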

The nature of data set [3]: Antiproliferative activity in primary rat aortic VSMC assessed as inhibition of serum-induced DNA synthesis pretreated 30 mins prior serum addition measured after 20 hrs by BrdU incorporation assay. The conditions noted are these: Aorta.

Active and inactive are the calls of the source. The calls are words filed in the database; no cut-off is given here.

Broadly, the IC50 is the concentration that gives 50% inhibition.

In turn, `COc1ccc2ccc(=O)oc2c1CC=C(C)C` [OSTHOLE] registered an IC50 in the data set with A10 of 13.6 µM. Also, the result in the data set with VSMC was inactive.

For the molecule `CC(C)=CCOc1c2ccoc2cc2oc(=O)ccc12`, in the data set with VSMC, the result was inactive.

Take `CC(C)=CCC/C(C)=C/Cc1cc2ccc(=O)oc2cc1O` [OSTRUTHIN]: in the data set with VSMC, the outcome was Active. The viability at 30 µM in data set [1] came out at 92%. The values for the IC50 in data set [2] and in data set [3] were 11 µM and 17 µM, respectively.

`CC(C)=CCOc1c2occc2cc2ccc(=O)oc12`: in the data set on VSMC, the outcome was inactive.

Consider `C/C=C(/C)C(=O)O[C@H](COc1c2ccoc2cc2oc(=O)ccc12)C(C)(C)O`, for which the outcome in the data set with VSMC was inactive.

On to `CC(C)(O)[C@H](O)COc1c2ccoc2cc2oc(=O)ccc12`, for which, in the data set on VSMC, the result was inactive.

As to `CC1(C)O[C@H]1COc1c2ccoc2cc2oc(=O)ccc12`, the result with VSMC was inactive.

The values are drawn from ChEMBL document CHEMBL1811772, “Identification of ostruthin from Peucedanum ostruthium rhizomes as an inhibitor of vascular smooth muscle cell proliferation” (J Nat Prod, 2011).
